IDH1 mut inh – blocks human IDH1 R132H reductase activity; O75874; diaphorase/resazurin fluorescence, 60 min; hit rate 0.18% among 70,000; inhibition, % at 10 µM; in the data active = inhibition above about 34%; inconclusive = no clear call, values can overlap the other calls; inactive = below about 11%
Target sequence (O75874 whole entry R132H): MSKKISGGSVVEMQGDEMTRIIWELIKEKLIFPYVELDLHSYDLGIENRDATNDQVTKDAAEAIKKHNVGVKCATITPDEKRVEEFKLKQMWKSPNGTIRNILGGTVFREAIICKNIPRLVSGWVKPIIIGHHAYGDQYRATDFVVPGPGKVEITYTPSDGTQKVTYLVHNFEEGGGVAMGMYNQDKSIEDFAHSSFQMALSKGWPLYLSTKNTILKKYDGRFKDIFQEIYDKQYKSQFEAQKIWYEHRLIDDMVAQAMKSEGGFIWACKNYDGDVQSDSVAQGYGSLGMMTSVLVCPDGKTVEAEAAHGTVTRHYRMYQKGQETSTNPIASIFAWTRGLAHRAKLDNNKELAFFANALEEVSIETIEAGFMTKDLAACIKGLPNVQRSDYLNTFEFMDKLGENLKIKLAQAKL
GASC1 inh – inhibitors of human demethylase GASC-1 KDM4C. GST-KDM4C 2-372, H3K9me3 peptide, LANCE TR-FRET. inhibition, % at 12.5 µM. AID 720574. hit rate 0.15% among 96,000;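 active = mean replicate inhibition above about 25%, with at least 55% of replicates also reaching it, limit read from the data, passing the limit was not always enough; inconclusive = only one of those two conditions met; inactive = neither condition met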
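reagent = H3K9me3 peptide substrate, Fe(II), 2-oxoglutarate | system = GST-tagged GASC-1 (JMJD2C) catalytic fragment, aa 2-372 | amount = enzyme final amount 10 nM | read-out = Fall in 671/618 emission ratio as inhibition | medium = HEPES buffer, pH 7.5, plus ascorbate | schedule = 30 min reaction, 60 min detection, RT | measured by = LANCE TR-FRET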
Pf Dd2 growth – P. falciparum Dd2 growth inhibition; SYBR Green, 72 h; hits give low values; activity change, % at 10 µM; hit rate 2.3% among 94,000; AID 1159554; in the data active = activity change below about -80%; inconclusive = no clear call, values can overlap the other calls
T cruzi growth – T. cruzi proliferation inhibition. hit rate 5.9% among 77,000. AID 624255. T. cruzi beta-gal in NIH3T3, GalScreen luminescence, 90 h. inhibition, % at 8.34 µM;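 active = mean inhibition above about 93%, with at least 55% of replicates each passing it, limit read from the data, passing the limit was not always enough; inconclusive = only one of those two conditions holds; inactive = neither condition holds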
Hits are given with their value; n = inactive; u = inconclusive; x = not tested or not shown. Hits are enriched below; roughly 5.8% of the tested compounds scored in any of these assays.

SMILES	IDH1 mut inh	GASC1 inh	Pf Dd2 growth	T cruzi growth
COc1ccc(CN2CC3(C2)CN(C(=O)CN(C)C)[C@H](CO)c2[nH]c4cc(OC)ccc4c23)cc1	x	n	-88.4	x
COc1ccc(CN2CC3(CCN(S(=O)(=O)c4ccc(C)cc4)CC3)c3c([nH]c4cc(OC)ccc34)[C@H]2CO)cc1	x	n	-86	x
Cc1ccc(S(=O)(=O)N[C@H]2CC[C@H](CCNC(=O)Nc3ccc(Cl)cc3)O[C@H]2CO)cc1	n	n	n	n
COc1cccc(C(=O)Nc2ccc3c(c2)OC[C@@H](C)N(CCc2ccccc2)C[C@H](C)[C@H](OC)CN(C)C3=O)c1	n	n	n	n
C[C@@H]1CN([C@@H](C)CO)S(=O)(=O)c2ccc(C#Cc3ccncc3)cc2O[C@H]1CN(C)S(=O)(=O)c1ccccc1	n	n	n	n
Cc1ccc(S(=O)(=O)Nc2ccc3c(c2)C(=O)N([C@H](C)CO)C[C@H](C)[C@H](CN(C)CC2CC2)O3)cc1	n	n	n	n
N#CCc1ccc(NC(=O)COc2ccc([N+](=O)[O-])cc2)cc1	n	x	x	x
COc1ccc(C#Cc2ccc3c(c2)O[C@@H](CN(C)S(=O)(=O)c2ccccc2F)[C@@H](C)CN([C@H](C)CO)S3(=O)=O)cc1	n	n	-88	x
COc1cccc(-c2cccc(-c3nc(C(=O)NCc4ccc(Oc5ccccc5)cc4)cc4c3[C@@H](CCO)N(S(=O)C(C)(C)C)C4)c2)c1 (some centres not stated)	x	n	-83.9	x
C[C@H]1CN([C@@H](C)CO)C(=O)c2c(c3ccccc3n2C)-c2ccccc2CO[C@H]1CN(C)C(=O)Nc1cccc(Cl)c1Cl	x	n	-90.9	x
Cc1ccc(S(=O)(=O)N[C@@H]2CC[C@H](CC(=O)N3CCc4ccccc4C3)O[C@@H]2CO)cc1	n	n	n	n
C[C@@H]1CN([C@H](C)CO)C(=O)c2cc(NC(=O)C3CCCCC3)ccc2O[C@@H](C)CCCCO[C@@H]1CN(C)S(=O)(=O)c1ccc(F)cc1	n	n	-82.4	n
Cc1ccc(S(=O)(=O)Nc2ccc3c(c2)CC(=O)N([C@H](C)CO)C[C@H](C)[C@@H](CN(C)Cc2ccc(C(=O)Nc4ccccc4N)cc2)O3)cc1	n	n	-85.4	x
CN(C)C(=O)C[C@@H]1C[C@@H]2c3cc(NC(=O)Nc4ccccc4F)ccc3O[C@@H]2[C@@H](CO)O1	39	36	n	n
C[C@H]1CN([C@@H](C)CO)C(=O)c2c(c3ccccc3n2C)-c2ccccc2CO[C@@H]1CN(C)S(=O)(=O)c1ccc(C(F)(F)F)cc1	x	n	u	x
C[C@@H]1CN([C@@H](C)CO)C(=O)c2cc(NC(=O)Nc3ccc(F)cc3)ccc2O[C@@H](C)CCCCO[C@@H]1CN(C)C(=O)C1CCCCC1	x	n	-85	n
C[C@@H]1CN([C@@H](C)CO)C(=O)c2cccc(NC(=O)Nc3ccc4c(c3)OCO4)c2O[C@@H]1CN(C)Cc1ccc(Oc2ccccc2)cc1	x	n	n	n
COc1ccc(NC(=O)N2CCC3(CC2)CN(CC2CC2)[C@H](CO)c2c3c3ccc(OC)cc3n2C)cc1	x	n	-85	x
O=C(C[C@@H]1CC[C@@H]2[C@H](COC[C@@H](O)CN2Cc2ccc3c(c2)OCO3)O1)Nc1ccccc1	x	n	n	n
C[C@@H]1CN([C@@H](C)CO)C(=O)c2c(c3ccccc3n2C)-c2ccccc2CO[C@H]1CN(C)C(=O)Nc1cccc(Cl)c1Cl	x	n	-94.1	x
C[C@@H]1CCCCO[C@H](CN(C)Cc2ccc(Cl)c(Cl)c2)[C@@H](C)CN([C@@H](C)CO)C(=O)c2cc(NC(=O)Nc3ccc4c(c3)OCO4)ccc2O1	x	n	-90.6	n
COC(=O)C[C@H]1C[C@@H]2c3cc(NC(=O)Nc4ccccc4F)ccc3O[C@@H]2[C@@H](CO)O1	n	n	n	n
O=C(C[C@@H]1CC[C@H](NC(=O)C2CC2)[C@@H](CO)O1)NCCCN1CCOCC1	n	n	n	n
COc1cccc(S(=O)(=O)N2CCC3(CC2)CN[C@@H](CO)c2[nH]c4cc(OC)ccc4c23)c1	x	n	-92.3	x
C[C@@H]1CN([C@H](C)CO)C(=O)c2cccc(NC(=O)Nc3cccc4ccccc34)c2O[C@@H]1CN(C)C(=O)Nc1ccc2c(c1)OCO2	x	n	-82.8	n
SMILES	IDH1 mut inh	GASC1 inh	Pf Dd2 growth	T cruzi growth
COc1ccc(NC(=O)Nc2ccc3c(c2)C(=O)N([C@@H](C)CO)C[C@@H](C)[C@H](CN(C)Cc2ccc(C(F)(F)F)cc2)OCCCC[C@@H](C)O3)cc1	n	n	-85	n
O=C(Nc1ccc(Cl)cc1)N1C[C@H]2[C@@H](c3ccccc31)[C@H](CO)N2CC1CCCC1	x	n	n	n
O=C(C[C@@H]1C[C@@H]2c3cc(NC(=O)C4CCC4)ccc3O[C@@H]2[C@H](CO)O1)NCc1ccncc1	n	n	n	n
COc1ccc2c3c([nH]c2c1)[C@@H](CO)N(S(=O)(=O)c1cn(C)cn1)CC31CCN(CC2CCCC2)CC1	x	n	n	x
COc1cccc(-c2ccc([C@H]3[C@H]4CN(C(=O)c5ccc6c(c5)OCO6)CCCCN4[C@H]3CO)cc2)c1	x	n	n	n
O=C(c1ccc(F)cc1)N1CC[C@@H]2[C@H]1c1cc(C3=CCCCC3)ccc1N[C@@H]2CO	x	n	n	n
C[C@@H]1CCCCO[C@H](CN(C)Cc2ccc(C(F)(F)F)cc2)[C@H](C)CN([C@H](C)CO)C(=O)c2cc(NC(=O)CCCN(C)C)ccc2O1	x	n	-87	n
C[C@@H]1CN([C@@H](C)CO)C(=O)c2cc(NC(=O)C3CCCCC3)ccc2O[C@@H]1CN(C)Cc1ccc(C(=O)Nc2ccccc2N)cc1	x	n	-89	n
C[C@@H]1CN([C@H](C)CO)S(=O)(=O)c2ccc(C#C[C@@H](C)O)cc2O[C@H]1CN(C)C(=O)Nc1ccccc1	x	x	-92	n
COc1ccc2c3c([nH]c2c1)[C@H](CO)N(C(=O)c1cccc(F)c1)CC31CCN(C(=O)CC2CC2)CC1	x	n	-82.3	x
N#Cc1cccc(-c2ccc3c(c2)[C@H]2[C@H](CCN2C(=O)C2CCCCC2)[C@H](CO)N3)c1	x	n	n	n
COc1cccc(S(=O)(=O)Nc2ccc3c(c2)C(=O)N(C)C[C@H](OC)[C@H](C)CN(Cc2ccccc2F)[C@@H](C)CO3)c1	n	n	n	x

High-throughput results (PubChem BioAssay)
